# RGS4 inh: human RGS4 inhibition. HEK293 M3R/RGS4 inducible, Fluo-4 calcium flux; hits give high values; triggered by carbachol at its EC20. B-score at 10 µM. 0.45% of 310,000 active. AID 463165;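 active means B-score, a plate-corrected calcium signal, over three deviations above library mean, with baseline fluorescence within five deviations of library mean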;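 further: RGS4 expression induced by doxycycline in cells with stable M3 receptor; B-score is computed from the integrated fluorescence ratio over baseline after carbachol; higher B-score means a larger calcium signal and so more RGS4 inhibition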
# Target sequence (P49798 whole entry, looked up): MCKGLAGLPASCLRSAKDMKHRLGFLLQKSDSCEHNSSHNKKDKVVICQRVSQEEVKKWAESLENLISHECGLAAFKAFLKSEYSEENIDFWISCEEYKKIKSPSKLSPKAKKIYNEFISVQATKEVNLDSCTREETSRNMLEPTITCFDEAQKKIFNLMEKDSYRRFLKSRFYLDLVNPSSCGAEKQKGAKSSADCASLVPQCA
# RGS4 act: potentiators or activators of RGS4. 0.92% of 310,000 active. HEK293 M3R/inducible RGS4, carbachol calcium flux Fluo4; hits give low values. B-score at 10 µM. AID 463111;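 active means B-score of the integrated calcium signal more than 4 SD below the library mean, with starting fluorescence not abnormally high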;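 further: negative B-score means reduced calcium response which marks RGS4 activation or potentiation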
#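 Reagent: ECmax carbachol challenge; Test system: M3R-expressing HEK293 line, RGS4 induced by doxycycline; Schedule: overnight RGS4 induction, 30 min dye load 37 °C, 20 min compound RT; Detection: calcium dye Fluo4 fluorescence; Read-out: Agonist-evoked peak-minus-minimum fluorescence over baseline, integrated ratio, B score.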
# MrgX1 antag: human MrgX1 receptor antagonism, primary screen. B-score at 10 µM. 1.3% of 310,000 active. MRGX1-HEK293 calcium flux, Fluo-4, BAM8-22 antagonism; hits give low values. Q96LB2;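 active means calcium-response B-score plate-corrected more than 3 library SD below zero, starting fluorescence within 5 deviations, no agonist response on first addition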;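 further: peak minus trough fluorescence over baseline after final BAM8-22 challenge near maximal dose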
# Target sequence (Q96LB2 whole entry, looked up): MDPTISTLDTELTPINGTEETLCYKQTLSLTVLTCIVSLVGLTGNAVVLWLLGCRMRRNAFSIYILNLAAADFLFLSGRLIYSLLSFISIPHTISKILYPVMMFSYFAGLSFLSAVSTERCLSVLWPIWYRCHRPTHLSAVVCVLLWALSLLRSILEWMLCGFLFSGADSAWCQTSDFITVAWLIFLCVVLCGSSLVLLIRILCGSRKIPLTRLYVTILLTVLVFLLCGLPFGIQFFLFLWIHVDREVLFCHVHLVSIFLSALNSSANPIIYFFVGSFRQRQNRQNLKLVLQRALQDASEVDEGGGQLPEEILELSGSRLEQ
# MrgX1 allo act: human MrgX1 positive allosteric modulation, primary screen; Q96LB2; MrgX1-HEK293, Fluo-4 calcium flux, FDSS; hits give high values; B-score at 10 µM; 0.63% of 310,000 active;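 active means plate-corrected calcium response at least 3 library SD above typical, normal starting fluorescence, not activating the receptor alone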;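 further: compound read alongside a low EC10 to EC30 dose of BAM8-22 agonist; peak minus trough fluorescence over baseline measured at the second addition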
# MrgX1 agonist: agonists of human MrgX1 receptor; Q96LB2; MrgX1-HEK293 cells, Fluo-4 calcium fluorescence, agonist mode; hits give high values; B-score at 10 µM; 0.44% of 310,000 active;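 active means calcium response B-score plate-corrected fluorescence ratio at least 3 library SD, with starting fluorescence B-score inside 5 SD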
#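 Material – MrgX1-expressing HEK293 cells · Input – 15,000 cells seeded per well · Dosing – compound as first of three additions · Times – overnight seeding, then 1 h dark dye loading · Measured by – kinetic Fluo-4 NW fluorescence of intracellular calcium · Read-out – B-scored fluorescence response ratio · Benchmarks – positive and negative control wells on each plate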
# MrgX1 ant reconf: confirmation of human MrgX1 receptor antagonists; 19% of 2,300 active; MrgX1-HEK293, BAM8-22 calcium flux, Fluo-4; hits give low values; shares compounds with MrgX1 antag; remaining BAM8-22 calcium response % of control (hits give low values), % at 10 µM;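 active means remaining agonist calcium response no higher than 100% minus 3 SD of agonist-only control wells, with starting fluorescence near control levels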;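 further: agonist BAM8-22 given at a near maximal EC90 to ECmax level; peak minus minimum fluorescence divided by baseline after agonist addition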
# HEK293 Ca flux: activity in parental HEK293 cells lacking MrgX1. shares compounds with MrgX1 antag. Fluo-4 calcium fluorescence, FDSS. fluorescence ratio F(max-min)/F0 at 10 µM. 2% of 4,000 active;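 active means duplicate-averaged calcium fluorescence ratio at least three times the standard deviation of buffer wells, a nonspecific response in parental cells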
# HEK293 Ca counter: MrgX1 allosteric activator counter-screen hit in parental HEK293 cells; shares compounds with MrgX1 antag; parental HEK293 calcium flux, Fluo-4 fluorescence ratio; hits give high values; fluorescence ratio F(max-min)/F0 at 10 µM; 0.4% of 4,000 active;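 active means calcium fluorescence ratio, averaged over duplicates, at least 3 SD of the buffer-well ratio, meaning a nonspecific response in receptor-free cells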;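 further: untransfected parental HEK293 lacking MrgX1 used as counterscreen for MrgX1 allosteric activators; fluorescence change taken during the second addition on a kinetic imager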
# HEK293 Ca cntr2: counter-screen for MrgX1 activators: effect in parental HEK293 cells; shares compounds with MrgX1 antag; Fluo-4 calcium fluorescence (FDSS); hits give high values; fluorescence ratio F(max-min)/F0 at 10 µM; 8.7% of 4,000 active; AID 624115;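 active means calcium fluorescence ratio at least three times the spread of buffer wells, meaning a non-specific response in parental cells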
# * marks the source's active call; other numbers are inactive results; i = inactive; . = no result shown. Only some compounds are listed: those with a hit (about 3.5% of all), similar ones and a draw of the others.
SMILES,RGS4 inh,RGS4 act,MrgX1 antag,MrgX1 allo act,MrgX1 agonist,MrgX1 ant reconf,HEK293 Ca flux,HEK293 Ca counter,HEK293 Ca cntr2
COc1ccccc1CNC(=O)C(=O)NCC1CCCN1S(=O)(=O)c1cccs1 (stereo not drawn),i,i,-4.77*,i,i,82.8%*,i,i,i
N#Cc1nc(-c2cccs2)oc1NCc1ccccc1,i,i,i,i,i,.,.,.,.
O=C(COC(=O)CC1Sc2ccccc2NC1=O)NCc1ccccc1 (stereo not drawn),i,i,-11.4*,i,i,i,i,i,i
CC(C)Sc1cc(N2CCCC2)nc(-c2ccccc2Cl)n1,i,i,i,i,i,.,.,.,.
O=C1CCc2cc(S(=O)(=O)N3CCN(c4ccccc4F)CC3)ccc2N1,i,i,-4.99*,i,i,i,i,i,i
CC1=C(C(N)=O)C(c2ccc(Cl)cc2)n2nc(CCCO)nc2N1 (stereo not drawn),i,i,i,i,i,.,.,.,.
CCC1(c2ccc(F)cc2)NC(=O)N(CC(=O)c2cc(C)n(C3CC3)c2C)C1=O (stereo not drawn),i,i,-6.26*,i,i,i,i,i,51*
CCOC(=O)CNC(=O)CSc1ccc(-c2nc3ccccc3[nH]2)cn1,i,i,-4.77*,i,i,i,i,i,i
Cn1c(CNC(=O)CNS(=O)(=O)c2ccc(Cl)cc2)cc(=O)n(C)c1=O,i,i,i,i,i,.,.,.,.
CCN(CC(=O)NCCCN1CCOCC1)S(=O)(=O)c1ccc(F)cc1,i,i,i,i,i,.,.,.,.
COC(=O)C1=C(N)OC2=C(C(=O)CC(C)(C)C2)C1c1cc2c(cc1Cl)OCO2 (stereo not drawn),i,i,i,i,i,.,.,.,.
O=C(CSc1n[nH]c(=O)n1C1CC1)Nc1cc(Cl)ccc1Oc1ccccc1,i,i,-8.42*,i,i,i,i,i,i
Cc1nc(N2CCCCC2C)c2c(C)c(C(=O)Nc3cccc(C(F)(F)F)c3)sc2n1 (stereo not drawn),i,i,i,i,i,.,.,.,.
CN(C)Cc1c(C(=O)N/N=C/CCc2ccccc2)nnn1-c1nonc1N,i,i,i,i,i,.,.,.,.
Cc1ccc(C(=O)NC(=S)Nc2ccc(N3CCOCC3)cc2)c(C)c1,i,i,-5.41*,i,i,i,i,i,i
CC(=O)Nc1cccc(C(=O)OCC(=O)Nc2c(C)nn(-c3ccccc3)c2C)c1,i,i,i,i,i,.,.,.,.
CCCCC(=O)Oc1c(S(=O)(=O)c2ccc(C)cc2)c(C)nn1C(C)(C)C,i,i,-5.18*,i,i,i,i,i,i
COc1ccc(CN(C)S(=O)(=O)c2nnc(NC(=O)c3ccccc3)s2)cc1OC,i,i,i,i,i,.,.,.,.
COC(=O)C1=NNC2C(=O)N(c3ccc(C)cc3)C(=O)C12 (stereo not drawn),i,i,i,i,i,.,.,.,.
Cc1nc(SCC(=O)O)c2oc3ccccc3c2n1,i,i,i,i,i,.,.,.,.
Cc1ccsc1C(=O)N(Cc1nnc(-c2ccccc2Cl)o1)C1CC1,i,i,-5.8*,i,i,i,i,i,i
C/C(=N/NC(=O)CNC(=O)C1COc2ccccc2O1)c1ccc([N+](=O)[O-])cc1 (stereo not drawn),i,i,i,i,i,.,.,.,.
COc1ccc(CNC(=O)CSc2ncnc3nc[nH]c23)cc1,i,i,i,i,i,.,.,.,.

# Compound activity as filed in PubChem.
